Here are results for four compounds from ChEMBL document CHEMBL4808183, “Betulonic Acid Derivatives Interfering with Human Coronavirus 229E Replication via the nsp15 Endoribonuclease” (J Med Chem, 2021).

Calls of active or inactive are those of the source. The calls are words filed in the database; no cut-off is given here.

The test system of one data set is Sindbis virus. Briefly: Antiviral activity against Sindbis virus. Format: functional, organism-based.
The nature of data set [1]: Selectivity index, ratio of CC50 for cytotoxicity against mock-infected human embryonic lung fibroblast cells incubated for 5 days by MTS assay to EC50 for antiviral activity against Human coronavirus 229E infected in human embryonic lung fibroblast cells assessed as reduction in virus-induced cytopathic effect incubated for 5 days by MTS cell viability assay. Format: toxicity, cell-based. The following applies: time 5 day, read-out: Ratio CC50/EC50. The method in brief: (§1)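 Confluent HEL cell cultures given serial compound dilutions together with HCoV-229E at MOI 100 and held 5 days at 35 °C. Virus-induced CPE was scored by microscopy. MTS reagent was then added and absorbance at 490 nm read 24 h later. EC50 was taken from the MTS or microscopic read-out and CC50 from MTS. SI = CC50/EC50, both by MTS. Mean ± SEM of three independent experiments.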
On the technique in general: Tetrazolium assays rely on reduction of a dye to a coloured formazan, in cell work by metabolically active cells.

The nature of data set [2]: Antiviral activity against Human coronavirus 229E infected in human embryonic lung fibroblast cells assessed as reduction in virus-induced cytopathic effect incubated for 5 days by MTS cell viability assay. Format: functional, cell-based. The conditions noted are these: 120 h. The method in brief:
as §1
For orientation: Protection from cytopathic effect is a common read-out in antiviral testing.

For the next data set, the system named is Human respirovirus 3. The data set can be described thus: Antiviral activity against Parainfluenza-3 virus. Format: functional, organism-based.
The nature of data set [3]: Cytotoxicity against mock-infected human embryonic lung fibroblast cells incubated for 5 days by MTS assay. Format: cell-based. The conditions noted are these: time 5 day. The gist of the method: as §1
Data set [4] deals with Human immunodeficiency virus. The data set can be described thus: Antiviral activity against HIV. Format: functional, organism-based.
Another data set deals with Human adenovirus 2. The data set can be described thus: Antiviral activity against Adenovirus. The format is functional.
The subject of a further data set is Reovirus sp. The data set can be described thus: Antiviral activity against Reovirus-1. Format: functional, organism-based.
Data set [5] relates to Vesicular stomatitis virus. Briefly: Antiviral activity against Vesicular stomatitis virus. Format: functional, organism-based.
A further data set has as its system Yellow fever virus. Briefly: Antiviral activity against Yellow fever virus. The format is functional, organism-based.
The next data set has as its system Punta Toro virus. Briefly: Antiviral activity against Punta Toro virus. Format: functional, organism-based.
The subject of another data set is Influenza A virus. The data set can be described thus: Antiviral activity against Influenza virus. The format is functional.
The test system of another data set is Vaccinia virus. The data set can be described thus: Antiviral activity against Vaccinia virus. Format: functional, organism-based. The conditions noted are these: Orthopoxvirus vaccinia.
Data set [6] can be described thus: Antiviral activity against Human coronavirus 229E infected in human embryonic lung fibroblast cells assessed as reduction in virus-induced cytopathic effect incubated for 5 days by microscopy. The conditions noted are these: 120 h. The format is functional, cell-based. The gist of the method: as §1
Another data set has as its system Coxsackievirus B4. The data set can be described thus: Antiviral activity against Coxsackie B4 virus. Format: functional, organism-based.
Data set [7] deals with Respiratory syncytial virus. Briefly: Antiviral activity against Respiratory syncytial virus. The format is functional, organism-based.
For data set [8], the system named is Herpes simplex virus unknown type. The data set can be described thus: Antiviral activity against Herpes simplex virus. The format is functional.

As to `C=C(C)[C@@H]1CC[C@]2(C(=O)O)CC[C@]3(C)[C@H](CC[C@@H]4[C@@]5(C)Cc6nn[nH]c6C(C)(C)[C@@H]5CC[C@]43C)[C@@H]12`, the result (in the data set with Sindbis virus; in the data set on Human respirovirus 3; in [4]; with Human adenovirus 2; in the data set with Reovirus sp.; in data set [5]) was inactive. Also, the result (in the data set on Yellow fever virus; with Punta Toro virus; with Influenza A virus; in the data set with Vaccinia virus; in the data set on Coxsackievirus B4; in [7]) was inactive. In [8], the outcome was inactive. Also, the selectivity ratio at 120 h in data set [1] was 1.9. The concentration giving a half-maximal response (EC50) in [2] was 4.3 µM; in data set [6], 3.4 µM. It took 8.3 µM to reach half-maximal cytotoxicity in data set [3] (CC50 at 120 h).
`C=C(C)[C@@H]1CC[C@]2(C(=O)O)CC[C@]3(C)[C@H](CC[C@@H]4[C@@]5(C)Cc6nnn(CCO)c6C(C)(C)[C@@H]5CC[C@]43C)[C@@H]12`: the result (in the data set with Sindbis virus; with Human respirovirus 3; in [4]; in the data set with Human adenovirus 2; in the data set with Reovirus sp.; in data set [5]) was inactive. The result (in the data set with Yellow fever virus; in the data set on Punta Toro virus; in the data set on Influenza A virus; in the data set with Vaccinia virus; in the data set on Coxsackievirus B4; in data set [7]) was inactive. In addition, the result in data set [8] was inactive. For the same compound, the selectivity ratio at 120 h in [1] was found to be 1.5. The results for the EC50 in data set [2] and in data set [6] were 3.3 µM and 2.2 µM, respectively. Moreover, in data set [3], the half-maximal cytotoxic concentration (CC50) at 120 h came out at 4.9 µM.
Take `C=C(C)[C@@H]1CC[C@]2(C(=O)O)CC[C@]3(C)[C@H](CC[C@@H]4[C@@]5(C)Cc6nnn([C@H](C)c7ccccc7)c6C(C)(C)[C@@H]5CC[C@]43C)[C@@H]12`: the result (in the data set with Sindbis virus; in the data set on Human respirovirus 3; in data set [4]; in the data set with Human adenovirus 2; in the data set on Reovirus sp.; in data set [5]) was inactive. Moreover, the result (with Yellow fever virus; in the data set with Punta Toro virus; in the data set on Influenza A virus; in the data set with Vaccinia virus; in the data set with Coxsackievirus B4; in data set [7]) was inactive. For the same compound, the result in data set [8] was inactive. Also, the selectivity ratio at 120 h in data set [1] was > 91. The EC50 in data set [2] came out at 1.1 µM; in data set [6], 0.67 µM. The 50% cytotoxic concentration (CC50) at 120 h in data set [3] was > 100 µM.
`C=C(C)[C@@H]1CC[C@]2(C(=O)O)CC[C@]3(C)[C@H](CC[C@@H]4[C@@]5(C)Cc6nnn(Cc7ccc(C(F)(F)F)cc7)c6C(C)(C)[C@@H]5CC[C@]43C)[C@@H]12`: the outcome (in the data set with Sindbis virus; with Human respirovirus 3; in data set [4]; in the data set on Human adenovirus 2; with Reovirus sp.; in data set [5]) was inactive. The result (with Yellow fever virus; in the data set with Punta Toro virus; in the data set on Influenza A virus; in the data set on Vaccinia virus; in the data set on Coxsackievirus B4; in data set [7]) was inactive. Besides, in [8], the result was inactive. For the same compound, the selectivity ratio at 120 h in data set [1] was > 10. For the same compound, the half-maximal effective concentration (EC50) is 4.8 µM in [2] and 3.6 µM in data set [6]. In addition, the CC50 at 120 h in data set [3] was ≥ 47 µM.

Usually EC50 stands for the concentration that produces a half-maximal response. As usually defined, the CC50 is the concentration at which the toxic effect on the cells reaches its halfway point.
